Only some compounds are listed: those with a hit (about 1.3% of all), similar ones and a draw of the others.
FN deposition inh – fibronectin deposition inhibition; AH1F fibroblasts, Alexa488-fibronectin deposition fluorescence, overnight; inhibition, % at 12.6 µM; 350,000 tested, 0.086% active;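 active = mean inhibition across replicates of 30% or more, regardless of how many single replicates reach that level; inconclusive = mean under 30% yet at least half of replicates reach 30%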;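 also: positive control wells lacked labelled fibronectin entirely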
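Material – AH1F fibroblast monolayer, labelled fibronectin deposition · Reagent – labelled fibronectin 24 nM · Timing – 1 h adhesion, overnight exposure · Measured by – fluorescence at 485 nm excitation, 525 nm emission · Read-out – inhibition of fibronectin deposition signal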
MLL AF4-AF9 inh – MLL-AF4/AF9 protein interaction inhibition; P42568; AlphaScreen, biotin-AF4 peptide binding to FLAG-AF9; inhibition, % at 10 µM; 350,000 tested, 0.47% active; AID 651704;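 active = every replicate reaching a set inhibition limit, whatever the replicate mean, cut at about 25% in these data; inconclusive = mean inhibition reaches that limit but some replicates miss it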;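 also: 0% = plate neutral control median and 100% = total signal loss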
ERp5 block – blocks human ERp5 reductase activity on insulin; Q15084; ERp5 insulin aggregation, absorbance 650 nm, 90 min; inhibition, % at 9.99 µM; 350,000 tested, 0.05% active; AID 651711;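 active = mean replicate inhibition above about 25%, with every replicate also reaching it, limit read from the data, passing the limit was not always enough; inconclusive = only one of those two criteria met; inactive = neither criterion met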
SIRT5 inh – sirtuin-5 (human) deacylase inhibition; Q9NXA8; Purified SirT5, succinyl-peptide AMC, trypsin-coupled fluorescence; inhibition, % at 15 µM; 330,000 tested, 1.1% active; AID 652115; in the data active = inhibition above about 15%; inconclusive = no clear call, values can overlap the other calls
Target sequence (Q9NXA8 whole entry, looked up): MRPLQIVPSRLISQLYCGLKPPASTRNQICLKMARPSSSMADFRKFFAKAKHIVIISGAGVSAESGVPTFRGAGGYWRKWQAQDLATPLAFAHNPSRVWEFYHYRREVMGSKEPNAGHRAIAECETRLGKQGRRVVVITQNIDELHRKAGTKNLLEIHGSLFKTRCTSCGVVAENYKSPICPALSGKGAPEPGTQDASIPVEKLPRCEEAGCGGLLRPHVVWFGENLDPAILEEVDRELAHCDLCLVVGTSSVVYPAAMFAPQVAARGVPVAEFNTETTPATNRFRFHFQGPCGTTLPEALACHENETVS
PDI inh – blocks human protein disulfide isomerase activity; P07237; AID 588391; 350,000 tested, 0.052% active; inhibition, % at 10 µM; PDI insulin aggregation turbidity, A650, 90 min;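 active = mean inhibition across replicates of 30% or more, whatever share of single replicates reach that level; inconclusive = mean inhibition below 30% while every single replicate reaches 30%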
The depositor's hits bear a star; u = inconclusive; x = no result shown.

SMILES	FN deposition inh	MLL AF4-AF9 inh	ERp5 block	SIRT5 inh	PDI inh
CCOc1ccccc1C(=O)NC(C(=O)N(C)c1c(N)n(Cc2ccccc2)c(=O)[nH]c1=O)C(C)C (stereo unspecified)	1.9	2.4	3.3	16.9*	-6.3
COc1ccc(/C=N/Nc2ccc(C(F)(F)F)cc2[N+](=O)[O-])cc1	-9.9	x	x	x	-4.2
CO[C@H]1CC[C@@H]2CCOc3c(C#N)cccc3C(=O)N(C)C[C@H](C)C(=O)N(C)C[C@@H]1O2	-14.9	-6.7	-2.6	19.9*	x
Cc1ccc2c(c1)NC(=O)C(CC(=O)NCc1ccc(F)cc1)O2 (stereo unspecified)	-7.7	-4.0	4.3	x	x
CCC(C)NC(=O)Cc1c(OC)ccc2cc(Br)ccc12 (stereo unspecified)	-0.3	-5.7	3.2	6.5	1.5
Cc1cccc(/N=C/c2c(O)cc(C)oc2=O)n1	x	x	-3.0	15.2*	-0.1
CC1=CC(=O)C(C(C)C)=C/C1=N/OS(=O)(=O)c1ccccc1	32.7*	17.4	x	-3.4	-6.3
Cc1cc(NC(=O)C2CC(=O)N(c3cccc(C)c3C)C2)no1 (stereo unspecified)	4.9	44.1*	0.5	-1.2	-11.6
CCN1CCCC1CNCc1ccccc1OCc1ccc(F)cc1 (stereo unspecified)	x	2.2	2.5	-0.6	8.4
CCC(=O)Nc1ccc2c(c1)C(=O)N(C)C[C@@H](OC)[C@@H](C)CN(Cc1nccs1)[C@H](C)CO2	2.6	x	x	x	x
O=S1(=O)CC(N2CCN(CCO)CC2)CN1Cc1cn(Cc2cccc(C(F)(F)F)c2)nn1 (stereo unspecified)	1.2	-3.3	0.2	23.4*	x
Cc1ccc(S(=O)(=O)N(C)C[C@@H]2Oc3cc(C#Cc4ccncc4)ccc3S(=O)(=O)N([C@@H](C)CO)C[C@@H]2C)cc1	17.9	0.2	3.3	16.1*	x
C[C@@H]1CCCCO[C@H](CN(C)C(=O)CCC(F)(F)F)[C@@H](C)CN([C@@H](C)CO)C(=O)c2cc(NC(=O)C3CCCCC3)ccc2O1	-5.8	-2.7	5.8	17.9*	x
Nc1ccc(C(CC(=O)O)n2cccc2)cc1 (stereo unspecified)	4.1	-13.5	-2.5	21.0*	2.0
COc1ccccc1N1CCN(/N=C\c2sccc2C)CC1	-0.8	30.4*	-1.5	1.0	-4.0
CCOCCCNC(=O)c1cc(Sc2nnc(C)s2)nc2ccccc12	-7.0	-2.8	-3.9	-5.4	2.4
COC(=O)c1cc(S(=O)(=O)NCc2ccccc2)c[nH]1	4.5	-0.5	1.9	-4.1	6.7
CCCc1c(C(=O)OCC)[nH]c2c1C(=O)CCC2	9.4	-2.0	-1.8	29.2*	x
O=C(NCc1ccc(F)cc1)c1cccnc1C(=O)O	-0.7	-1.8	2.0	23.3*	-1.3
Cc1[nH]n(-c2nc(-c3ccccc3)cc(=O)[nH]2)c(=O)c1CCO	8.8	0.4	-1.8	-2.1	-5.4
CCOc1ccc2oc(C(=O)NCC(c3ccco3)N(C)C)c(C)c2c1 (stereo unspecified)	3.3	6.0	2.2	-3.2	-2.0
C[C@@H]1CCCCO[C@@H](CN(C)Cc2ccc(Cl)c(Cl)c2)[C@@H](C)CN([C@H](C)CO)C(=O)c2cc(N(C)C)ccc2O1	x	47.5*	-6.3	x	x
COc1cccc2c1C(=O)c1c(O)c3c(c(O)c1C2=O)C[C@@](O)(C(=O)CO)C[C@@H]3O[C@H]1C[C@H](N)[C@@H](O)[C@H](C)O1	x	x	x	x	0.8
Nc1nnnn1/N=C/c1ccccc1OCc1ccc(Cl)cc1	-10.0	x	x	x	-5.0
c1ccc(-c2nn3c(-c4ccccc4)nnc3s2)cc1	-2.4	x	x	x	0.7
SMILES	FN deposition inh	MLL AF4-AF9 inh	ERp5 block	SIRT5 inh	PDI inh
Cc1cc(Br)cc(C=Nc2ccc(N3CCOCC3)cc2)c1O	-7.2	x	-6.8	-6.9	0.2
CN(C)CCN1CCN(C2CN(Cc3cn(Cc4cccc(C(F)(F)F)c4)nn3)S(=O)(=O)C2)CC1 (stereo unspecified)	2.6	-0.1	-5.0	0.5	x
CC1OC(OC2C(Oc3c(-c4ccc(O)cc4)oc4cc(O)cc(O)c4c3=O)OC(COC3O[C@@H](C)[C@H](O)[C@@H](O)C3O)C(O)C2O)C(O)C(O)C1O (stereo partly specified)	x	0.6	0.1	2.3	x
COC(=O)[C@]12CCCCC=C1N(Cc1cccc3ccccc13)C(=O)[C@H](CC(=O)NCc1ccccc1)C2	0.7	0.1	-4.1	-3.1	x
COc1ccc(S(=O)(=O)N(C)C[C@@H]2OCCCC[C@H](C)Oc3ccc(NS(=O)(=O)c4ccc(F)cc4)cc3C(=O)N([C@@H](C)CO)C[C@@H]2C)cc1	1.0	0.5	-0.9	20.2*	x
CC(C)CN(CC(C)C)S(=O)(=O)N1CCC(C(=O)NCCc2ccc(Cl)cc2)CC1	x	7.4	0.0	16.1*	10.2
C[C@@H]1CCCCO[C@@H](CN(C)Cc2ccc(C(F)(F)F)cc2)[C@@H](C)CN([C@@H](C)CO)C(=O)c2cc(NS(=O)(=O)c3ccc(F)cc3)ccc2O1	-1.2	2.4	-7.5	11.9	x
O=C(COC(=O)c1cc(Cl)ccc1[N+](=O)[O-])NC1CC1	7.9	-0.8	7.2	15.6*	0.2
COc1ccc(-c2ccc([C@H]3[C@H]4CN(Cc5ccc(F)cc5)CC(=O)N4[C@H]3CO)cc2)cc1	x	5.0	-6.3	-1.1	x
COc1ccc(-c2c(-c3cc(OC)cc(OC)c3)n(C)c3ccc(-c4ccc(OC)cc4F)cc23)cc1	-25.7	0.5	1.2	x	-4.5
COc1ccc(S(=O)(=O)N(C)C[C@H]2OCCCC[C@@H](C)Oc3ccc(NS(=O)(=O)c4ccc(C)cc4)cc3C(=O)N([C@@H](C)CO)C[C@H]2C)cc1	x	1.0	-3.0	24.5*	x
CCC(=O)c1cn(CC(=O)Nc2cccc(C)c2C)c2ccccc12	2.4	-0.1	0.8	-4.5	-0.4
O=S(=O)(Nc1ccccc1)c1ccc2c(c1)CCO2	1.9	47.8*	3.2	-3.2	-2.7
C[C@H](O)C#Cc1ccc2c(c1)O[C@H](CN(C)Cc1ccccc1)[C@H](C)CN([C@H](C)CO)S2(=O)=O	-2.9	0.2	-3.3	-2.7	x
NS(=O)(=O)c1ccc(CNC(=O)c2ccc(S(=O)(=O)NCc3ccco3)cc2)cc1	3.7	-0.1	-5.0	-0.3	2.9
C[C@@H]1CCCCO[C@H](CN(C)Cc2ccc(C(F)(F)F)cc2)[C@H](C)CN([C@H](C)CO)C(=O)c2cc(N(C)C)ccc2O1	x	34.9*	2.8	7.2	x
COc1ccc2c3c([nH]c2c1)[C@@H](CO)N(C(=O)c1ccc(F)cc1)CC31CCN(C(=O)Nc2cccc(F)c2)CC1	x	2.8	62.9*	5.3	x
CCN(C(=O)COC(=O)CNC(=O)c1ccccc1C)C1=CCCCC1	-17.9	0.2	1.2	23.6*	22.7
CC(=O)c1cccc(N(CC(=O)NC2CCCCC2)C(=O)c2csnn2)c1	9.1	34.1*	2.3	-3.5	1.3
Cc1ccc(S(=O)(=O)Nc2cccnc2)c(C)c1C	-12.1	-1.3	-6.2	15.2*	0.6

Screens from PubChem BioAssay.
